PfM18AAP inh – PfM18AAP inhibitors, malaria aminopeptidase, primary screen, biochemical, QFRET, recombinant enzyme | inhibition, % at 7.35 µM | M18 aspartyl aminopeptidase (Plasmodium falciparum 3D7) | 290,000 compounds, 1.2% hits | H-Glu-NHMec fluorogenic cleavage | AID 1822, 2009;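 active = inhibition above the campaign mean inhibition over all tested compounds plus 3 SD, cut at about 28% in these data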;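 note: 0% = plate median of test compound wells and 100% = 2 mM ZnCl2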
EBNA-1 inhibitor – EBNA-1 DNA-binding inhibitors, primary screen, biochemical, fluorescence polarization; inhibition, % at 14.8 µM; 300,000 compounds, 0.34% hits; AID 1950, 2009; in the data active = inhibition above about 28%
PfGluPho inh – PfG6PD enzyme inhibitors, primary screen, biochemical, fluorescence intensity, uHTS; 350,000 compounds, 0.78% hits; PfGluPho enzyme, NADPH resazurin-diaphorase fluorescence; glucose-6-phosphate dehydrogenase-6-phosphogluconolactonase (Plasmodium falciparum 3D7); AID 504690, 2011; inhibition, % at 20 µM;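 active = inhibition reaching at least a set limit at 20 µM in the primary screen, cut at about 59% in these data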;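 note: 0% = DMSO wells with substrate and 100% = DMSO wells lacking glucose-6-phosphate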
Apaf1 inhib – inhibitors of human Apaf-1 apoptosome, primary screen, biochemical, DEVD-Rh110 fluorescence, uHTS; reconstituted apoptosome caspase-3 activity; inhibition, % at 20 µM; 330,000 compounds, 0.71% hits; active = inhibition of at least 40% at 20 µM;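 note: plate controls were DMSO wells for no effect and DEVD-CHO caspase inhibitor wells for full effect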
Target sequence (O14727 whole entry, looked up): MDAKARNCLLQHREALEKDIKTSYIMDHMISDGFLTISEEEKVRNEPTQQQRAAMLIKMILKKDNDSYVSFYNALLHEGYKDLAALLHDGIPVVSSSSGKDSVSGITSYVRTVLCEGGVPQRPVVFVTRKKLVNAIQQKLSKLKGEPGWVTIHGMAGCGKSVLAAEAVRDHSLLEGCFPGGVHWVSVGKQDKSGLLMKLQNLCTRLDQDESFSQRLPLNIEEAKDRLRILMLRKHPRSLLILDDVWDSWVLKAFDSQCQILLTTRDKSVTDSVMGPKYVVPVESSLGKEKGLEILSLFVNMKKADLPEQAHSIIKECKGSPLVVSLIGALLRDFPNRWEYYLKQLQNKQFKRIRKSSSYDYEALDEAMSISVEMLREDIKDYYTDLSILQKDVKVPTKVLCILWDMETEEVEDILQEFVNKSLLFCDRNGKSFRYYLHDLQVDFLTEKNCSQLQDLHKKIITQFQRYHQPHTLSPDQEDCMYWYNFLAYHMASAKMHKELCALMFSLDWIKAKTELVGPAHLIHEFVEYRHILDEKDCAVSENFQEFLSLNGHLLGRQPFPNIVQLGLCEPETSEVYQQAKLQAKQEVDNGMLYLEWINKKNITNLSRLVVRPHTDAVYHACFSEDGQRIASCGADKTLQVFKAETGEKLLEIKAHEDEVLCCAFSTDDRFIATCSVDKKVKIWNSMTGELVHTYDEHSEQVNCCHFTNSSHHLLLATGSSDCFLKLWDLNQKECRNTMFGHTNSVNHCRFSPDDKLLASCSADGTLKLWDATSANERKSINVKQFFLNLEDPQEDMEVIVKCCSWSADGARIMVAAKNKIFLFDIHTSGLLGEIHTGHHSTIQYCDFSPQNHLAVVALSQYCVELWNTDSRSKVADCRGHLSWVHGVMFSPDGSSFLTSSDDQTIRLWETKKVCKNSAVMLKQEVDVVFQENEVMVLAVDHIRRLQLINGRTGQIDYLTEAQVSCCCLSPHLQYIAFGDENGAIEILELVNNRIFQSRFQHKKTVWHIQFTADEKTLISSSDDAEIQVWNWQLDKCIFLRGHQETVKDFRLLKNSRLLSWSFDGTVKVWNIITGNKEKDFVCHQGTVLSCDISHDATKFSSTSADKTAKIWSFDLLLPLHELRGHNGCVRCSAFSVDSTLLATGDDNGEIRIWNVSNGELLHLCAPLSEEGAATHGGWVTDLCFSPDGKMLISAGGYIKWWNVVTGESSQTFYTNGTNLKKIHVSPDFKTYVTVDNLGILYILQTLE
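Material: biochemical Apaf-1 apoptosome reconstitution. Medium: Hepes buffer, pH 7.5. Also added: cytochrome c activation, bis-DEVD rhodamine 110 substrate. Timing: 30 min compound preincubation, 50 min activation, room temperature. Measured by: rhodamine 110 fluorescence at Ex 480/Em 540 nm.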
ZTA counter – blocks Epstein-Barr virus ZTA, an EBNA-1 counter-screen. P03206. ZTA-DNA binding, fluorescence polarization. inhibition, % at 11 µM. 320,000 compounds, 0.15% hits. AID 2234; in the data active = inhibition above about 33%
UBC13 inh – UBC13 polyubiquitin chain formation inhibitors, primary screen, biochemical, TR-FRET, uHTS; 330,000 compounds, 0.47% hits; inhibition, % at 20 µM; AID 485273, 2010; Ubiquitin-conjugating enzyme E2 N (Homo sapiens), P61088; in the data active = inhibition above about 45%, passing the limit was not always enough
Starred values were filed as active, the others as inactive; nt = no result given; + = active, no number. Hits are enriched below; roughly 2.9% of the tested compounds scored in any of these assays.

SMILES | PfM18AAP inh | EBNA-1 inhibitor | PfGluPho inh | Apaf1 inhib | ZTA counter | UBC13 inh
COc1ccc(S(=O)(=O)NCCSCc2ccc(Cl)cc2)cc1NC(C)=O | nt | nt | -5.4 | 7.4 | nt | 2.7
COC1=CC(=O)c2ccccc2C1=O | nt | nt | -94.5 | 78.6* | nt | -56.6
Cc1cc(C)c2nc(NNC(=O)c3ccc(S(=O)(=O)N4CC(C)CC(C)C4)cc3)sc2c1 (stereo unspecified) | 29.3* | -0.6 | 6.3 | 1.2 | -3.8 | -64.7
CCN1CCN(CCCNC(=O)c2cc3c(s2)-c2ccccc2OC3)CC1 | 1.8 | -4.3 | -2.1 | 5.0 | 7.3 | 24.0
NC(=S)N1N=C(c2ccccc2)CC1=O | nt | nt | -0.1 | nt | nt | nt
O=C(COc1ccc(Nc2ccccc2)cc1)OCC(=O)N1CCCCC1 | 28.7* | -14.9 | 21.2 | 8.0 | -5.6 | -8.3
COc1ccc(CC(=O)Nc2ccc(-c3ccc4nnc(C)n4n3)cc2)cc1OC | 1.9 | 6.9 | 13.0 | -5.9 | -0.7 | -10.3
CCCCN(C(C)=O)c1c(N)n(CCC)c(=O)n(CC(=O)Nc2cc(Cl)cc(Cl)c2)c1=O | 5.4 | -0.4 | -8.3 | 3.3 | -2.5 | 10.8
C#CCOCCOCCOCCNc1nc(N2CCN(C(=O)CCCCCCCCCCNC(=O)[C@H](CCCN=C(N)N)n3cc(C[C@@H](C)CC)nn3)CC2)nc(N2CCN(C(=O)CCCCCCCCCCNC(=O)[C@@H]([C@H](C)CC)n3cc(CCCCCN)nn3)CC2)n1 | nt | 1.3 | nt | 80.1* | 161.3* | 121.8*
COc1ccc(NC2CCCN(C(=O)CCc3cccc(Cl)c3)C2)cc1 (stereo unspecified) | 5.3 | -10.6 | -7.4 | 17.8 | -11.6 | -4.9
CCOc1cccc(NC(=O)C2CCCN(S(=O)(=O)c3ccc(-n4cnnn4)cc3)C2)c1 (stereo unspecified) | -1.4 | 2.1 | 8.7 | 1.8 | -13.6 | -1.8
Cc1ccc(NS(=O)(=O)c2ccccc2F)cc1S(=O)(=O)N1CCCCCC1 | nt | nt | -23.5 | 6.1 | nt | 1.9
S=C(NCc1ccccn1)Nc1cccc(Cl)c1 | 30.2* | 3.0 | 1.4 | -5.7 | -5.6 | 0.7
CC1CCN(C(=O)c2ccc(SCc3ccccc3F)c([N+](=O)[O-])c2)CC1 | -0.3 | 37.9* | -2.5 | 19.0 | -6.0 | -2.3
O=C(COC(=O)c1cc(S(=O)(=O)N2CCc3ccccc3C2)ccc1Cl)NCc1ccco1 | 1.6 | 0.4 | 12.2 | 42.6* | -14.4 | 0.6
C=C(C)CN1C(=O)C(C)SC1=NN=C1SCC(=O)N1C (stereo unspecified) | nt | nt | -7.9 | nt | nt | nt
O=[N+]([O-])c1cc(S(=O)(=O)Nc2ccccc2)ccc1N1CCN(c2ccc(O)cc2)CC1 | 30.0* | -7.5 | 36.7 | 19.2 | 0.1 | -6.0
CN1/C(=C/C(=O)c2ccc(Cl)cc2)Sc2cc3c(cc21)OCO3 | 31.6* | -1.4 | 25.8 | 11.1 | 3.1 | -15.3
O=C1Nc2ccc(Br)cc2C1Cc1ccccc1F (stereo unspecified) | 5.9 | 2.3 | 88.5* | -3.4 | 0.2 | 2.7
COc1ccccc1Oc1ccc2c(c1)C(=O)N(c1cccc(O)c1)C2=O | 31.0* | -4.0 | 29.8 | 11.0 | 0.1 | -7.3
CC(C)[C@H]1COCCS(=O)(=O)N1Cc1ccccc1 | nt | -10.7 | 1.1 | 4.0 | 3.7 | -1.5
CCCOC(=O)c1c(-c2ccccc2)nc(CC)c(C(=O)SCC)c1CCC | nt | -4.2 | 4.1 | 2.8 | -1.8 | 0.5
COc1ccc(/C=N/NC(=S)Nc2ccccc2)cc1 | 30.9* | 2.5 | -5.1 | 8.5 | -6.4 | 3.8
O=C(CN(c1ccccc1)S(=O)(=O)c1ccccc1)N/N=C/c1ccc(OC2CSC2)cc1 | -8.1 | 55.3* | nt | 5.3 | 3.9 | 4.8
COc1cc(-c2n[nH]c(=S)n2-c2ccc(Br)cc2)cc(OC)c1OC | 16.8 | -5.3 | 33.2 | -12.7 | -13.7 | -3.7
SMILES | PfM18AAP inh | EBNA-1 inhibitor | PfGluPho inh | Apaf1 inhib | ZTA counter | UBC13 inh
CC1C/C(=C\c2cccnc2)C(=O)/C(=C/c2cccnc2)C1 (stereo unspecified) | 6.5 | -7.7 | 4.3 | nt | 44.3* | nt
CC1=CC(=O)c2c(O)ccc(O)c2C1=O | 34.7* | 42.2* | nt | nt | 35.9* | nt
COC(=O)c1c(NC(=O)C(C)C)sc(C(=O)N2CCOCC2)c1C | 31.4* | -7.2 | 3.1 | -1.5 | 11.6 | -2.0
COc1ccccc1C(=O)COC(=O)Cn1nc(C)c([N+](=O)[O-])c1C | nt | 10.1 | -1.4 | -1.7 | 9.1 | 3.1
CCCc1cc(=O)oc2c(C)c(OCC(=O)N3C[C@H]4C[C@@H](C3)c3cccc(=O)n3C4)ccc12 | -11.6 | -1.9 | -10.2 | -2.4 | 5.2 | -10.1
Cc1cccc(COc2ccccc2C(=O)N(C)CC(=O)Nc2cccc(F)c2)c1 | nt | nt | 12.6 | 29.6 | 5.8 | 4.4
Cc1cccc(NC2=C/C(=N/S(=O)(=O)c3cccs3)c3ccccc3C2=O)c1 | -1.9 | 0.3 | 62.0* | nt | 7.9 | nt
CCn1c(CSc2nnc(-c3cccnc3)n2-c2ccccc2C)nc2cc(C(=O)O)ccc21 | -7.9 | 124.2* | nt | 5.0 | + | -12.8
CCOc1ccccc1-c1c2cc(O)c(=O)cc-2oc2cc(O)c(O)cc12 | 29.6* | nt | -14.6 | nt | nt | nt
CN(C)Cc1cc(C(C)(C)C)cc(C(C)(C)C)c1O | -3.4 | -6.8 | -14.1 | -25.9 | 18.1 | -6.2
CCOC(=O)c1c(N2C(=O)C=CC2=O)sc(C)c1C | -43.2 | 10.3 | 66.9* | 7.9 | 2.3 | -3.1
COc1cccc(C2c3cc4c(cc3OC(C)(N3CCCC3)C2C)OCO4)c1O (stereo unspecified) | nt | nt | 16.8 | nt | nt | nt
Cc1ccccc1-c1nc(CS(=O)CC(=O)NCc2ccccn2)c(C)o1 (stereo unspecified) | 0.1 | -2.5 | 3.2 | -5.1 | 12.7 | 6.6
CN(C)c1ccc2c(c1)OC(N)=C(C#N)C2c1cccc(F)c1 (stereo unspecified) | 29.8* | -7.3 | 16.8 | 26.7 | 1.4 | -9.7
CCCCNCc1cc2ccccc2o1 | -1.7 | -4.0 | 6.9 | -5.3 | 1.1 | 15.3
C=CC(=O)Nc1ccc(CN2C(=O)N(c3c(Cl)c(OC)cc(OC)c3Cl)Cc3cnc(NCCCCN(CC)CC)nc32)cc1 | nt | nt | 53.5 | 62.9* | nt | 63.2*
CCc1nnc(N/N=C/c2cccs2)n1N | 52.8* | 7.8 | 44.6 | -0.5 | -2.3 | -12.4
O=C(CN1CCC(NC(=O)C2CCCCC2)CC1)Nc1ccccc1 | nt | nt | -5.1 | nt | nt | nt
Cc1cc(C)c(NC(=O)c2ccc[n+](Cc3ccc([N+](=O)[O-])cc3)c2)c(C)c1 | -14.8 | 0.8 | -2.4 | -0.3 | -21.3 | 0.1
C#CCOCCOCCOCCNc1nc(N2CCN(C(=O)CCCCCCCCCCNC(=O)Cn3cc(C[C@@H](C)O)nn3)CC2)nc(N2CCN(C(=O)CCCCCCCCCCNC(=O)[C@@H]([C@H](C)O)n3cc(C)nn3)CC2)n1 | nt | 5.2 | -10.4 | 27.4 | -3.0 | 31.9
COc1ccc(NC(=O)CSc2nnc(-c3ccco3)c(-c3ccco3)n2)cc1OC | 31.0* | -13.6 | 42.1 | 17.7 | 2.1 | -20.0
O=C(COc1ccc(Cl)cc1)N1CCN(S(=O)(=O)c2cc(F)ccc2F)CC1 | nt | nt | -14.1 | nt | nt | nt
CS(=O)c1nc(-c2ccc(Br)cc2)cc(-c2ccccc2)c1C#N (stereo unspecified) | -1.9 | -6.5 | -2.5 | 55.4* | 0.0 | 2.6

Assay outcomes as filed in PubChem BioAssay.
